For one experiment, the system named is OVCAR-3. The experiment in a line: Cytotoxicity against human OVCAR3 cells. The class given is functional.
Another experiment concerns ACHN. The experiment in a line: Cytotoxicity against human ACHN cells. The experiment is classed as functional.
The next experiment relates to SR. The experiment in a line: Cytotoxicity against human SR cells. The class given is functional.
For a further experiment, the system named is OVCAR-5. Put plainly: Cytotoxicity against human OVCAR5 cells. The class given is functional.
For experiment [1], the system named is MCF7. The experiment in a line: Cytotoxicity against human MCF7 cells. The experiment is classed as functional.
Another experiment has as its system M14. Put plainly: Cytotoxicity against human M14 cells. The class given is functional.
Another experiment relates to COLO 205. Put plainly: Cytotoxicity against human COLO205 cells. The class given is functional.
A further experiment has as its system IGROV-1. Put plainly: Cytotoxicity against human IGROV1 cells. The class given is functional.
In the next experiment the test system is U-251. The experiment in a line: Cytotoxicity against human U251 cells. The class given is functional.
Another experiment relates to SK-OV-3. Put plainly: Cytotoxicity against human SKOV3 cells. The experiment is classed as functional.
In the next experiment the test system is UACC-62. The experiment in a line: Cytotoxicity against human UACC62 cells. The class given is functional.
For a further experiment, the system named is MDA-MB-435. The experiment in a line: Cytotoxicity against human MDA-MB-435 cells. The class given is functional.
For the next experiment, the system named is SF-268. Put plainly: Cytotoxicity against human SF268 cells. The experiment is classed as functional.
The test system of a further experiment is RPMI-8226. The experiment in a line: Cytotoxicity against human RPMI8226 cells. The experiment is classed as functional.
For a further experiment, the system named is PC-3. Put plainly: Cytotoxicity against human PC3 cells. The experiment is classed as functional.
The subject of another experiment is MDA-MB-468. Put plainly: Cytotoxicity against human MDA-MB-468 cells. The experiment is classed as functional.
The subject of another experiment is SN12C. Put plainly: Cytotoxicity against human SN12C cells. The experiment is classed as functional.
The subject of another experiment is OVCAR-8. The experiment in a line: Cytotoxicity against human OVCAR8 cells. The class given is functional.
Another experiment deals with LOX IMVI. The experiment in a line: Cytotoxicity against human LOXIMVI cells. The experiment is classed as functional.
A further experiment concerns MDA-MB-231. The experiment in a line: Cytotoxicity against human MDA-MB-231 cells. The class given is functional.
The next experiment deals with CAKI-1. Put plainly: Cytotoxicity against human Caki1 cells. The experiment is classed as functional.
The next experiment concerns SK-MEL-2. Put plainly: Cytotoxicity against human SK-MEL-2 cells. The class given is functional.
In a further experiment the test system is SNB-75. Put plainly: Cytotoxicity against human SNB75 cells. The class given is functional.
The test system of another experiment is HCC 2998. Put plainly: Cytotoxicity against human HCC2998 cells. The class given is functional.
A further experiment deals with BT-549. The experiment in a line: Cytotoxicity against human BT549 cells. The class given is functional.
The nature of experiment [2]: Cytotoxicity against human Hs578T cells. To be noted: Hs-578T. The experiment is classed as functional.
The test system of a further experiment is RXF 393. The experiment in a line: Cytotoxicity against human RXF393 cells. The class given is functional.
The subject of a further experiment is SW-620. The experiment in a line: Cytotoxicity against human SW620 cells. The class given is functional.
A short description of experiment [3]: Cytotoxicity against human EKVX cells. The class given is functional.
In the next experiment the test system is A498. The experiment in a line: Cytotoxicity against human A498 cells. The experiment is classed as functional.
The test system of the next experiment is HOP-92. The experiment in a line: Cytotoxicity against human HOP92 cells. The class given is functional.
The next experiment deals with TK-10. Put plainly: Cytotoxicity against human TK10 cells. The class given is functional.
In another experiment the test system is NCI-H226. The experiment in a line: Cytotoxicity against human NCI-H226 cells. The experiment is classed as functional.
The test system of another experiment is 786-0. Put plainly: Cytotoxicity against human 786-0 cells. The experiment is classed as functional.
A further experiment concerns SK-MEL-5. Put plainly: Cytotoxicity against human SK-MEL-5 cells. The experiment is classed as functional.
Another experiment has as its system MOLT-4. Put plainly: Cytotoxicity against human MOLT4 cells. The experiment is classed as functional.
The subject of another experiment is NCI-H23. The experiment in a line: Cytotoxicity against human NCI-H23 cells. The experiment is classed as functional.
In another experiment the test system is A549. The experiment in a line: Cytotoxicity against human A549 cells. The experiment is classed as functional.
Another experiment concerns SF-539. The experiment in a line: Cytotoxicity against human SF539 cells. The class given is functional.
A further experiment deals with NCI-H460. The experiment in a line: Cytotoxicity against human NCI-H460 cells. The class given is functional.
A further experiment has as its system HL-60(TB). Put plainly: Cytotoxicity against human HL-60(TB) cells. The experiment is classed as functional.
In the next experiment the test system is CCRF-CEM. Put plainly: Cytotoxicity against human CCRF-CEM cells. The class given is functional.
A further experiment has as its system HT-29. The experiment in a line: Cytotoxicity against human HT-29 cells. The experiment is classed as functional.
Experiment [4] has as its target T1, Steryl-sulfatase (Homo sapiens, UniProt P08842).
T1 sequence (P08842 whole entry): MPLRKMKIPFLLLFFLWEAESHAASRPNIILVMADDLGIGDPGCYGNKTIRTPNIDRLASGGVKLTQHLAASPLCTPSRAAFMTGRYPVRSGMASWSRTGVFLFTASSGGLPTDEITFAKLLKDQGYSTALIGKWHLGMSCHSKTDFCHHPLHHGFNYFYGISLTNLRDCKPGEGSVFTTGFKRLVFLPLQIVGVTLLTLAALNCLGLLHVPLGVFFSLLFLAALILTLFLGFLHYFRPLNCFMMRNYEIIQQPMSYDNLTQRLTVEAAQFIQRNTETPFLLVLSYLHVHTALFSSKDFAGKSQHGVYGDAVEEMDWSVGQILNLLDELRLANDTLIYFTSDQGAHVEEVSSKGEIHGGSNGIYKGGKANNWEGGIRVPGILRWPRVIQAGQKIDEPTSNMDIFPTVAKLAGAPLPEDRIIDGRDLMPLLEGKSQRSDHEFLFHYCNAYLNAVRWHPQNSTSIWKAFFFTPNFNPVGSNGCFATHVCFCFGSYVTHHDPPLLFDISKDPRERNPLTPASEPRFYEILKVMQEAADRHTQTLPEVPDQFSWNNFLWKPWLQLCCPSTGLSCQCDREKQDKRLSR
The experiment in a line: Inhibition of STS (unknown origin) using 4-MUS as substrate measured over 10 mins by fluorescence assay. The method in brief: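 Purified STS (10 nM final) in 0.1 M Tris-HCl pH 7.0 containing Triton X-100, 4-MUS 200 µM final, and inhibitor at eleven concentrations (5 nM–5 µM). Ex 360/em 460 fluorescence read over 10 min at 24 °C, in quadruplicate, with no-enzyme controls. Vi/V0 from initial rates fit to a slope-factor equation. For tight binders, Ki app is the y-intercept of IC50 vs [E] (10–80 nM).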

The next experiment concerns T47D. The experiment in a line: Cytotoxicity against human T47D cells. The experiment is classed as functional.
The next experiment deals with UACC-257. Put plainly: Cytotoxicity against human UACC257 cells. The class given is functional.
The subject of another experiment is KM12. Put plainly: Cytotoxicity against human KM12 cells. The class given is functional.
A short description of experiment [5]: Cytotoxicity against human NCI-ADR-RES cells. The experiment is classed as functional.
In a further experiment the test system is SF-295. The experiment in a line: Cytotoxicity against human SF295 cells. The class given is functional.
The target in experiment [6] is T1, Steryl-sulfatase. Put plainly: Reversible inhibition of STS (unknown origin) using 4-MUS as substrate measured over 10 mins by fluorescence assay. To be noted: read-out: Ki(app). The method in brief:
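Purified STS at 10 nM final with 200 µM 4-MUS in 0.1 M Tris-HCl pH 7.0 (enzyme stock contained Triton X-100). Eleven inhibitor levels, 5 nM–5 µM, were added from DMSO/buffer. 4-Methylumbelliferone fluorescence (ex 360, em 460 nm) was followed for 10 min at 24 °C, in quadruplicate, with no-enzyme controls. Vi/V0 initial rates were fitted for IC50. K_i^app was the IC50-vs-[E]T intercept at 10–80 nM STS.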

Experiment [7] has as its system MCF7. Put plainly: Cytotoxicity against human MCF7 cells assessed as inhibition of cell growth at 10 uM after 96 hrs by Cell Titer 96 Aqueous One solution Cell proliferation assay relative to control. The experiment is classed as functional. To be noted: MCF7, 96 h, read-out: GI.

As a reminder, the GI50 is the concentration at which growth is held to half of that of the control. A low value points to greater sensitivity of the cells. In general, IC50 refers to the concentration at which inhibition is half-maximal. Regarding `C[C@]12CC[C@@H]3c4ccc(O)c([N+](=O)[O-])c4CC[C@H]3[C@@H]1CC[C@@H]2NS(=O)(=O)c1cccc(Br)c1`, the GI50 in the experiment on OVCAR-3 turned out to be 1000 nM; in the experiment on ACHN it was 1000 nM; in the experiment with SR, 1000 nM; in the experiment on OVCAR-5, 1000 nM; in the experiment on MCF7 [1] it was 1900 nM; with M14 it was 1000 nM. The GI50 with COLO 205, in the experiment with IGROV-1, with U-251, in the experiment on SK-OV-3, in the experiment with UACC-62 and with MDA-MB-435 was 1000 nM each time. The GI50 in the experiment with SF-268 came to 1000 nM; with RPMI-8226 it was 1000 nM; with PC-3, 1000 nM; with MDA-MB-468, 2200 nM; with SN12C it was 1000 nM; with OVCAR-8 it was 1000 nM. In addition, the 50% growth inhibitory concentration (GI50) in the experiment with LOX IMVI is 1000 nM; in the experiment on MDA-MB-231 it was 1500 nM; in the experiment with CAKI-1 it was 1000 nM; with SK-MEL-2, 1000 nM; in the experiment on SNB-75, 1000 nM; in the experiment with HCC 2998 it was 1000 nM. The GI50 with BT-549 is 1600 nM; in experiment [2] it was 2100 nM; with RXF 393 it was 1000 nM; with SW-620, 1000 nM; in experiment [3], 1000 nM; in the experiment with A498, 1000 nM. For the same molecule, the concentration for 50% growth inhibition (GI50) in the experiment on HOP-92, in the experiment with TK-10, with NCI-H226, in the experiment with 786-0, in the experiment on SK-MEL-5 and with MOLT-4 was 1000 nM throughout. Moreover, the GI50 with NCI-H23, with A549, in the experiment on SF-539, in the experiment on NCI-H460, in the experiment on HL-60(TB) and in the experiment on CCRF-CEM was 1000 nM throughout. Also, the GI50 in the experiment with HT-29 came out at 1000 nM; in the experiment on T47D, 2500 nM; in the experiment with UACC-257 it was 1000 nM; with KM12, 1000 nM; in experiment [5], 1000 nM; in the experiment on SF-295, 1000 nM. At Steryl-sulfatase [4], this molecule returned an IC50 of 12 nM.

Regarding `C[C@]12CC[C@@H]3c4ccc(O)c([N+](=O)[O-])c4CC[C@H]3[C@@H]1CC[C@@H]2NS(=O)(=O)c1ccc(-c2ccccc2)cc1`, the Ki on Steryl-sulfatase [6] amounted to 1 nM.

`C[C@]12CC[C@@H]3c4ccc(O)c(F)c4CC[C@H]3[C@@H]1CC[C@@H]2NS(=O)(=O)c1cccc(C(F)(F)F)c1`: the Ki on Steryl-sulfatase [6] amounted to 2.5 nM.

With `C[C@]12CC[C@@H]3c4ccc(O)cc4CC[C@H]3[C@@H]1CC[C@@]2(O)Cc1ccccc1`, the inhibition of growth at 10 µM in the experiment on MCF7 [7] was determined as 51%.

Source of the values: ChEMBL document CHEMBL3600382, “A-ring substituted 17β-arylsulfonamides of 17β-aminoestra-1,3,5(10)-trien-3-ol as highly potent reversible inhibitors of steroid sulfatase” (Bioorg Med Chem, 2015).
